Results reported in ChEMBL document CHEMBL5303300, “EUbOPEN Chemogenomics Library - Multiplex” (2023).
Values joined by “and” are separate entries in the source; they are usually repeats but may differ in a detail not shown here. Equal values may be shown once.

Legend:
[1] = system: HEK-293T; assay: Multiplex assay against HEK293T; type: toxicity, cell-based; settings: human, number of replicates 2
Method in brief: (§1)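 Imaging took place on a CQ1 microscope at 37°C and 5% CO2 once compound had been added to live cells stained at seeding with Hoechst33342, BioTracker Green Microtubule Cytoskeleton Dye, MitoTracker Red and Annexin V Alexa Fluor 680. CellPathfinder machine-learning gating classed cells as Hoechst high-intensity objects or normal cells, classed normal cells as having healthy, pyknosed or fragmented nuclei, and classed pyknosed cells as mitotic or apoptotic. Tubulin, mitochondrial-mass and membrane-permeability phenotypes are per cents of the healthy-nucleus cells.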

[2] = system: Fibroblast; assay: Multiplex assay against human fibroblast; type: toxicity, cell-based; settings: number of replicates 2; method in brief: as §1
[3] = 24 h, 10 µM, compound concentration 10 uM
[4] = 48 h, 1 µM, compound concentration 1 uM
[5] = 48 h, 10 µM, compound concentration 10 uM
[6] = 12 h, 1 µM, compound concentration 1 uM
[7] = 12 h, 10 µM, compound concentration 10 uM
[8] = 24 h, 1 µM, compound concentration 1 uM

Cc1cc(-c2cnc(N)c3c(-c4ccc5scnc5c4)csc23)n(C)n1
Population Hoechst High Intensity Objects (%) [1, 3]: 17% and 13% | Population Membrane Permeable-Phenotype (%) [1, 3]: 2% and 1% | Population Mitochondria Different-Phenotype (%) [1, 3]: 65% | Population Mitotic Cells (%) [1, 3]: 43% and 30% | Population Normal (%) [1, 3]: 82% and 86% | Population Pyknosed Nuclei (%) [1, 3]: 14% | Population Tubulin-Different-Phenotype (%) [1, 3]: 94% and 92% | Total Cell Count [1, 3]: 457 and 429 | Population Apoptotic (%) [1, 4]: 17% and 10% | Population Fragmented Nuclei (%) [1, 4]: 14% and 9% | Population Healthy Nuclei (%) [1, 4]: 83% and 86% | Population Hoechst High Intensity Objects (%) [1, 4]: 9% and 10% | Population Membrane Permeable-Phenotype (%) [1, 4]: 6% and 2% | Population Mitochondria Different-Phenotype (%) [1, 4]: 0% | Population Mitotic Cells (%) [1, 4]: 82% and 89% | Population Normal (%) [1, 4]: 90% and 89% | Population Pyknosed Nuclei (%) [1, 4]: 2% and 4% | Population Tubulin-Different-Phenotype (%) [1, 4]: 19% | Total Cell Count [1, 4]: 2410 and 2184 | Population Apoptotic (%) [1, 5]: 62% and 80% | Population Fragmented Nuclei (%) [1, 5]: 9% | Population Healthy Nuclei (%) [1, 5]: 85% and 84% | Population Hoechst High Intensity Objects (%) [1, 5]: 17% | Population Membrane Permeable-Phenotype (%) [1, 5]: 7% and 2% | Population Mitochondria Different-Phenotype (%) [1, 5]: 24% and 30% | Population Mitotic Cells (%) [1, 5]: 37% and 20% | Population Normal (%) [1, 5]: 82% | Population Pyknosed Nuclei (%) [1, 5]: 5% | Population Tubulin-Different-Phenotype (%) [1, 5]: 89% and 92% | Total Cell Count [1, 5]: 772 and 677 | Population Apoptotic (%) [2, 6]: 48% and 40% | Population Fragmented Nuclei (%) [2, 6]: 9% and 10% | Population Healthy Nuclei (%) [2, 6]: 77% and 62% | Population Hoechst High Intensity Objects (%) [2, 6]: 0% | Population Membrane Permeable-Phenotype (%) [2, 6]: 4% and 10% | Population Mitochondria Different-Phenotype (%) [2, 6]: 0% and 2% | Population Mitotic Cells (%) [2, 6]: 51% and 60% | Population Normal (%) [2, 6]: 100% | Population Pyknosed Nuclei (%) [2, 6]: 12% and 26% | Population Tubulin-Different-Phenotype (%) [2, 6]: 14% and 15% | Total Cell Count [2, 6]: 224 and 187 | Population Apoptotic (%) [2, 7]: 66% and 51% | Population Fragmented Nuclei (%) [2, 7]: 23% | Population Healthy Nuclei (%) [2, 7]: 61% and 62% | Population Hoechst High Intensity Objects (%) [2, 7]: 0% | Population Membrane Permeable-Phenotype (%) [2, 7]: 12% and 20% | Population Mitochondria Different-Phenotype (%) [2, 7]: 2% and 0% | Population Mitotic Cells (%) [2, 7]: 33% and 48% | Population Normal (%) [2, 7]: 99% and 100% | Population Pyknosed Nuclei (%) [2, 7]: 15% and 14% | Population Tubulin-Different-Phenotype (%) [2, 7]: 76% and 56% | Total Cell Count [2, 7]: 240 and 224 | Population Apoptotic (%) [2, 8]: 50% and 60% | Population Fragmented Nuclei (%) [2, 8]: 13% and 10% | Population Healthy Nuclei (%) [2, 8]: 75% and 64% | Population Hoechst High Intensity Objects (%) [2, 8]: 0% | Population Membrane Permeable-Phenotype (%) [2, 8]: 1% and 6% | Population Mitochondria Different-Phenotype (%) [2, 8]: 0% and 3% | Population Mitotic Cells (%) [2, 8]: 50% and 39% | Population Normal (%) [2, 8]: 100% | Population Pyknosed Nuclei (%) [2, 8]: 11% and 25% | Population Tubulin-Different-Phenotype (%) [2, 8]: 10% and 13% | Total Cell Count [2, 8]: 253 and 187 | Population Apoptotic (%) [2, 3]: 68% and 59% | Population Fragmented Nuclei (%) [2, 3]: 27% | Population Healthy Nuclei (%) [2, 3]: 62% and 60% | Population Hoechst High Intensity Objects (%) [2, 3]: 0% | Population Membrane Permeable-Phenotype (%) [2, 3]: 10% and 15% | Population Mitochondria Different-Phenotype (%) [2, 3]: 1% | Population Mitotic Cells (%) [2, 3]: 32% and 40% | Population Normal (%) [2, 3]: 100% | Population Pyknosed Nuclei (%) [2, 3]: 9% and 12% | Population Tubulin-Different-Phenotype (%) [2, 3]: 74% and 46% | Total Cell Count [2, 3]: 254 and 259 | Population Apoptotic (%) [2, 4]: 71% and 61% | Population Fragmented Nuclei (%) [2, 4]: 10% and 14% | Population Healthy Nuclei (%) [2, 4]: 83% and 67% | Population Hoechst High Intensity Objects (%) [2, 4]: 0% | Population Membrane Permeable-Phenotype (%) [2, 4]: 4% and 9% | Population Mitochondria Different-Phenotype (%) [2, 4]: 1% and 3% | Population Mitotic Cells (%) [2, 4]: 28% and 38% | Population Normal (%) [2, 4]: 100% | Population Pyknosed Nuclei (%) [2, 4]: 6% and 17% | Population Tubulin-Different-Phenotype (%) [2, 4]: 8% and 13% | Total Cell Count [2, 4]: 221 and 189 | Population Apoptotic (%) [2, 5]: 66% and 72% | Population Fragmented Nuclei (%) [2, 5]: 31% and 29% | Population Healthy Nuclei (%) [2, 5]: 59% and 61% | Population Hoechst High Intensity Objects (%) [2, 5]: 0% | Population Membrane Permeable-Phenotype (%) [2, 5]: 6% and 9% | Population Mitochondria Different-Phenotype (%) [2, 5]: 1% | Population Mitotic Cells (%) [2, 5]: 33% and 27% | Population Normal (%) [2, 5]: 100% | Population Pyknosed Nuclei (%) [2, 5]: 9% and 8% | Population Tubulin-Different-Phenotype (%) [2, 5]: 71% and 54% | Total Cell Count [2, 5]: 257 and 251
